Assay results taken from ChEMBL document CHEMBL3233004, “Analogue-based design, synthesis and biological evaluation of 3-substituted-(methylenehydrazono)indolin-2-ones as anticancer agents” (Eur J Med Chem, 2014).

Columns and labels:
MCF7 [1] = test: Cytotoxicity against human MCF7 cells assessed as surviving fraction at 25 uM after 48 hrs by SRB assay relative to control; type: functional
Summary of the method: (§1)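 MCF-7 cells (ATCC) grown in DMEM with 10% heat-inactivated fetal calf serum. Seeded at 10⁴ cells/well and left 24 h to attach. Compounds dissolved in DMSO and diluted with saline, then given to the monolayer for 48 h at 37 °C under 5% CO₂. Cells fixed, stained 30 min with 0.4% SRB in 1% acetic acid, washed four times with 1% acetic acid, and bound dye recovered in Tris-EDTA. Colour read on an ELISA reader.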

MCF7 [2] = test: Cytotoxicity against human MCF7 cells assessed as surviving fraction at 10 uM after 48 hrs by SRB assay relative to control; type: functional; summary of the method: as §1
MCF7 [3] = test: Cytotoxicity against human MCF7 cells assessed as surviving fraction at 50 uM after 48 hrs by SRB assay relative to control; type: functional; summary of the method: as §1
MCF7 [4] = test: Cytotoxicity against human MCF7 cells assessed as surviving fraction at 100 uM after 48 hrs by SRB assay relative to control; type: functional; summary of the method: as §1
MCF7 [5] = test: Cytotoxicity against human MCF7 cells assessed as surviving fraction after 48 hrs by SRB assay; type: functional, cell-based; details: MCF7, 48 h; summary of the method: as §1

| SMILES | Ratio (MCF7 [1]) | Ratio (MCF7 [2]) | Ratio (MCF7 [3]) | Ratio (MCF7 [4]) | IC50 (MCF7 [5]) [µM] |
| --- | --- | --- | --- | --- | --- |
| O=C1Nc2ccc(Cl)cc2/C1=N/N=C/c1ccco1 | 0.274 | 0.384 | 0.259 | 0.231 | 7.75 |
| Cc1ccc2c(c1)/C(=N/N=C/c1cccs1)C(=O)N2 | 0.132 | 0.227 | 0.099 | 0.137 | 6.75 |
| O=C1Nc2ccc(Cl)cc2/C1=N/N=C/c1cccs1 | 0.31 | 0.619 | 0.204 | 0.194 | 15.3 |
| O=C1Nc2ccc(F)cc2/C1=N/N=C/c1cccs1 | 0.505 | 0.616 | 0.331 | 0.308 | 25.8 |
| O=C1Nc2ccccc2/C1=N/N=C/c1ccc[nH]1 | 0.328 | 0.465 | 0.395 | 0.357 | 6.25 |
| Cc1ccc2c(c1)/C(=N/N=C/c1ccc[nH]1)C(=O)N2 | 0.351 | 0.473 | 0.221 | 0.206 | 9.25 |
| O=C1Nc2ccc(Cl)cc2/C1=N/N=C/c1ccc[nH]1 | 0.392 | 0.51 | 0.238 | 0.259 | 11.8 |
| O=C1Nc2ccc(F)cc2/C1=N/N=C/c1ccc[nH]1 | 0.274 | 0.671 | 0.456 | 0.528 | 10.8 |
| O=C1Nc2ccccc2/C1=N/N=C/c1ccco1 | 0.306 | 0.637 | 0.158 | 0.333 | 15.8 |
| Cc1ccc2c(c1)/C(=N/N=C/c1ccco1)C(=O)N2 | 0.213 | 0.436 | 0.195 | 0.102 | 8.75 |
| O=C1Nc2ccc(F)cc2/C1=N/N=C/c1ccco1 | 0.429 | 0.667 | 0.335 | 0.257 | 20.3 |
| O=C1Nc2ccccc2/C1=N/N=C/c1cccs1 | 0.602 | 0.352 | 0.522 | 0.546 | 8.25 |
| COc1cccc2c1C(=O)c1c(O)c3c(c(O)c1C2=O)C[C@@](O)(C(=O)CO)C[C@@H]3O[C@H]1C[C@H](N)[C@H](O)[C@H](C)O1 [DOXORUBICIN] | 0.158 | 0.257 | 0.098 | 0.125 | 6.1 |
